Screening data as filed in PubChem BioAssay.
STAT3 act – increases IL-6 driven STAT3 reporter signal; hit rate 0.91% among 190,000; U3A cells, IL-6 STAT3-luciferase reporter, luminescence; 100% = signal with IL-6 EC80 alone; activation (% of control), % at 5.6 µM; AID 871;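 active means activation above the screen-wide mean of compound activation plus 3 SD, cut at about 130% in these data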;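 further: 0% = background luminescence of wells with medium and substrate only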
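System – human U3A cells carrying STAT3-luciferase construct · Probe or stimulus – Interleukin-6, 33 ng/mL · Schedule – compound 1 h, then IL-6 6 h at 37 °C · Signal – luminescence from STAT3-driven luciferase reporter · Evaluation – percent of IL-6-only median luminescence · Benchmarks – IL-6-only high control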
STAT1 inh – reduces IFN-gamma driven STAT1 reporter signal | NIH 3T3 STAT1-luciferase reporter, luminescence | inhibition, % at 5.5 µM | hit rate 0.35% among 200,000;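 active means inhibition above a set limit, the mean inhibition across all tested compounds plus 3 SD, cut at about 34% in these data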;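 further: 0% = IFN-gamma with DMSO and 100% = IFN-gamma with 300 µM nifuroxazide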
STAT1 act – increases IFN-gamma driven STAT1 reporter signal. activation (% of control), % at 5.5 µM. hit rate 2.6% among 200,000. NIH 3T3 STAT1-luciferase reporter, luminescence; 100% = IFN-gamma alone, no compound;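 active means activation above the screen-wide mean activation plus 3 SD, cut at about 130% in these data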;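 further: raw ratio to IFN-gamma control signal so 100% means no change and 0% no light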
NF-kB neuron act – raises NF-kB expression in human neuronal cells; NF-kB reporter expression; hits give high values; fold change at 12.5 µM; hit rate 1.6% among 190,000; AID 1239; in the data active means fold change above about 3.3
APP 5'UTR act – activates APP 5'UTR luciferase reporter; SH-SY5Y APP 5'UTR luciferase reporter, luminescence; zero percent = DMSO vehicle wells; AID 1276; activation, % at 2 µM; hit rate 1% among 190,000;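 active means activation above a set limit, based on mean plus 3 SD of controls, cut at about 140% in these data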
STAT3 inh-1 – reduces IL-6 driven STAT3 reporter signal; U3A cells, IL-6 STAT3-luciferase reporter, luminescence; host cell line lacks STAT1; inhibition, % at 5.5 µM; hit rate 0.89% among 190,000; AID 862;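 active means inhibition above the mean inhibition across all screened compounds plus 3 SD, cut at about 44% in these data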;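 further: 0% = DMSO only wells and 100% = 100 µM nifuroxazide control wells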
STAT3 inh-2 – confirmation of STAT3 signaling inhibitors | inhibition, % at 5.7 µM | hit rate 45% among 1,200 | U3A cells, IL-6 STAT3 luciferase reporter, luminescence; cell line lacks STAT1 | AID 1265 | shares compounds with STAT3 inh-1;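 active means inhibition above the hit cutoff computed for the primary STAT3 screen, cut at about 44% in these data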;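 further: 0% = IL-6 plus DMSO and 100% = IL-6 plus nifuroxazide control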
NFkB inh 2 – counter-screen for STAT3 inhibitors: NF-kappaB inhibition | hit rate 36% among 1,200 | inhibition, % at 5.7 µM | HEK293T NF-kB luciferase reporter, TNF-alpha induced | shares compounds with STAT3 inh-1;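 active means inhibition above the mean of solvent-only control wells plus 3 SD, cutoff set per campaign, cut at about 13% in these data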;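 further: 0% = TNF-alpha with DMSO and 100% = TNF-alpha with MG high control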
STAT1 inh 2 – STAT1 inhibition in STAT3 inhibitor counter-screen; AID 1317; inhibition, % at 5.7 µM; shares compounds with STAT3 inh-1; NIH 3T3 STAT1-luciferase reporter, IFN-gamma induced, luminescence; hit rate 27% among 1,200;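 active means inhibition above the mean plus 3 SD of solvent-only control wells, limit set per screening run, cut at about 16% in these data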;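 further: 0% = DMSO with IFN-gamma and 100% = nifuroxazide control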
The depositor's hits bear a star; . = no result given. Shown are actives, neighbours in structure and some others; about 4.9% of the full set was active somewhere.

SMILES | STAT3 act | STAT1 inh | STAT1 act | NF-kB neuron act | APP 5'UTR act | STAT3 inh-1 | STAT3 inh-2 | NFkB inh 2 | STAT1 inh 2
C=CCn1c(=O)[nH]c2cc(C(=O)N3CC=C(c4ccccc4)CC3)ccc2c1=O | 106 | 2 | 97 | 1.1 | -5 | 1 | . | . | .
Nc1nc2ccccc2n1C(=O)c1ccccc1 | 45 | 28 | 73 | 3.2 | 161* | 67* | 31 | -4 | -71
CCc1ccc(OCc2nc(-c3ccccn3)no2)c(Br)c1 | 57 | 0 | 100 | 3.2 | 181* | 56* | 19 | -8 | -108
CCc1n[nH]c2c1/C(=N\O)CC(c1ccccc1)C2 (stereo unspecified) | 65 | -2 | 102 | 1.1 | -2 | 44* | 30 | 10 | 10
O=C(Nc1ccccc1)c1ccc(CN2CCc3ccccc3C2)cc1 | 59 | -11 | 109 | 1.6 | 3 | 52* | 64* | 8 | -3
CCCCCCCc1ccc(-c2ccc(O)cc2)nc1 | 56 | -10 | 107 | 1.1 | 27 | 54* | 62* | 0 | -12
COc1ccc(CC(=O)Nc2cccc(-c3nnc(-c4cccc(C)c4)o3)c2)cc1OC | 68 | 7 | 92 | 0.48 | 68 | 44* | 62* | 12 | -3
COc1cc2c(cc1NC(=O)c1ccccc1F)CCCC2 | 129 | -42 | 138* | 2.5 | 74 | -33 | . | . | .
CCCCNC(=O)C1(NC(=O)Nc2ccc(C)cc2)CCCCC1 | 106 | 1 | 97 | 0.86 | -8 | -6 | . | . | .
CCCc1ccc(-c2ccc(/C=C/C(=O)O)cc2)nc1 | 20 | -24 | 122 | 3.1 | -46 | 96* | 94* | 69* | -35
O=C(CCNC(=O)c1ccccc1)Nc1cccnc1 | 95 | -4 | 102 | . | 3 | 11 | . | . | .
Cc1nn(Cc2ccc(Cl)cc2Cl)c(C)c1NC(=O)C1C2CCC(O2)C1C(=O)O (stereo unspecified) | 63 | 17 | 91 | 0.95 | -6 | 47* | 27 | 4 | 10
O=c1cc(-c2ccccc2Cl)oc2ccc([N+](=O)[O-])c(O)c12 | 104 | 8 | 93 | 1.6 | -6 | -7 | . | . | .
c1ccc2oc(C3=NNC(=NC4CC4)SC3)cc2c1 | 51 | -19 | 117 | 2.4 | . | 57* | 23 | -19 | -54
O=C(Cn1cnc2sc(-c3ccccc3)cc2c1=O)N1CCOCC1 | 103 | -6 | 105 | 1.2 | -4 | 0 | . | . | .
C=C1c2ccccc2NC(=S)N1Cc1ccc2c(c1)OCO2 | 102 | -23 | 121 | 1.5 | 76 | 4 | . | . | .
Cc1nn(C)c(Cl)c1NC(=O)OCc1ccc(Cl)cc1Cl | 64 | 21 | 81 | 0.67 | -11 | 51* | 36 | 8 | 5
O=[N+]([O-])c1ccc(N/N=C/c2c[nH]c3ccccc23)cc1 | 68 | -9 | 108 | 2.4 | -8 | 48* | 26 | 8 | -10
CCOC(=O)c1ccccc1-c1csc(N)n1 | 99 | 5 | 93 | 1.1 | 9 | 6 | . | . | .
C/C(=N\NC(=O)C1(C)NC(C)(C)Cc2ccccc21)c1ccccc1 (stereo unspecified) | 92 | -4 | 102 | 1 | -19 | 14 | . | . | .
CCOC(=O)c1c(C)[nH]c(C=Nc2ccc(OC)cc2)c1O | 101 | -20 | 120 | 1.8 | -3 | 2 | . | . | .
O=S(=O)(c1ccccc1)N(CC1CO1)c1cccc2ccccc12 (stereo unspecified) | 103 | 1 | 97 | 1.7 | -9 | 0 | . | . | .
Cc1cc(C(=O)COC(=O)C(C)NC(N)=O)c(C)n1Cc1ccco1 (stereo unspecified) | 98 | -7 | 106 | 1.6 | 9 | 2 | . | . | .
CCOc1nc2c(c(=O)n(C)c(=O)n2C)n1Cc1ccccc1Cl | 65 | 17 | 84 | 0.86 | 16 | 46* | 27 | 7 | 15
Clc1ccc(CSc2nnc(-c3ccc4c(c3)OCO4)o2)cc1 | 101 | -8 | 103 | 1.2 | -3 | -1 | . | . | .
SMILES | STAT3 act | STAT1 inh | STAT1 act | NF-kB neuron act | APP 5'UTR act | STAT3 inh-1 | STAT3 inh-2 | NFkB inh 2 | STAT1 inh 2
Cc1nc2ccc(NS(=O)(=O)c3ccc4c(c3)OCCO4)cc2s1 | 41 | 24 | 78 | 0.82 | 11 | 71* | 67* | 26* | 28*
CCC(=O)Nc1ccc2oc(-c3cccc(C)c3)nc2c1 | 50 | -3 | 103 | 3.5* | 190* | 64* | 25 | -19 | -110
CC1CCCC(C)N1C(=O)Cc1ccccc1 (stereo unspecified) | 99 | -2 | 102 | 0.91 | -15 | 6 | . | . | .
CC(C)C(=O)Nc1cc(C(F)(F)F)ccc1-n1ccnc1 | 107 | 8 | 91 | 1.1 | 5 | 1 | . | . | .
CC1CCN(c2nc3ccc(C(=O)N4CCN(Cc5ccc6c(c5)OCO6)CC4)cc3s2)CC1 | 65 | -22 | 120 | 1.6 | 57 | 49* | 26 | -9 | -49
Cc1ccc(NC(=O)c2ccc(CN3CCc4ccccc4C3)cc2)cc1 | 40 | -2 | 102 | 2.1 | 42 | 71* | 67* | 18* | -8
O=C(CCc1n[nH]c(=O)[nH]c1=O)Nc1cccc([N+](=O)[O-])c1 | 100 | -8 | 106 | 1.2 | 5 | 10 | . | . | .
Cc1cc(C(=O)CSc2ccc3c(c2)OCCO3)c(C)n1C1CC1 | 103 | -38 | 133* | 2.5 | 56 | 0 | . | . | .
c1ccc(C(Cc2nc(-c3ccncc3)no2)c2ccccc2)cc1 | 48 | -15 | 114 | 1.2 | -1 | 65* | 52* | 7 | -11
CCOC(=O)c1ccccc1-c1cn2cc(Cl)ccc2n1 | 113 | -2 | 102 | 1.3 | 5 | -16 | . | . | .
COc1ccc(C2=NN(S(C)(=O)=O)C(c3cccs3)C2)cc1OC (stereo unspecified) | 112 | -31 | 127 | 1 | 83 | -12 | . | . | .
Clc1ccc(-n2ncc3c(NCCN4CCOCC4)ncnc32)cc1 | 80 | -6 | 97 | 0.87 | 99 | 25 | . | . | .
Cc1c(C(=O)O)c(C(=O)O)nc2ccc(N3CCOCC3)cc12 | 102 | -7 | 106 | 1 | 5 | -1 | . | . | .
COc1ccc(S(=O)(=O)NCC2CCCN(C(=O)c3ccccc3)C2)cc1 (stereo unspecified) | 106 | 1 | 97 | 1.1 | 1 | 0 | . | . | .
CC(/C=N\NC(=O)Cn1c(C)nc2ccccc21)=C\c1ccccc1 | 41 | 20 | 82 | 0.81 | -8 | 70* | 69* | 15* | 17*
